What was measured:
[1] = test system: A549; assay: Cytotoxicity against human A549 cells after 48 hrs by sulforhodamine B assay; format: functional; conditions: A549, 48 h, read-out: pLC50 (the source's name) (converted)
Procedure, shortened: (§1)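 NCI human cancer cell line panel. Continuous 48 h drug exposure, viability by sulforhodamine B. GI50, TGI and LC50 derived from dose–response curves.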

[2] = test system: CCRF-CEM; assay: Cytotoxicity against human CCRF-CEM cells after 48 hrs by sulforhodamine B assay; format: functional; conditions: read-out: pLC50 (the source's name) (converted); procedure, shortened: as §1
[3] = test system: Nucleic Acid; assay: Binding affinity to pUC18 DNA assessed as DNA alkylating activity after 5 hrs by thermal cleavage assay; format: nucleic-acid assay; conditions: Escherichia coli
Procedure, shortened: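 PCR probe from the 749–956 region of pUC18. DNA precipitated and lyophilised, then heated at 90 °C for 30 min in sodium citrate buffer (pH 7.2) to cleave at alkylated adenines. Fragments resolved by electrophoresis.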

[4] = test system: L1210; assay: Cytotoxicity against mouse L1210 cells after 3 days by MTT assay; format: functional, cell-based; conditions: L1210, 72 h
Procedure, shortened: (§2)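 Murine tumour cells under continuous drug exposure for 3 days. Growth inhibition measured by MTT assay. IC50 is the concentration inhibiting growth by 50%.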

[5] = Cytotoxicity against mouse B16F0 cells after 3 days by MTT assay; format: functional, cell-based; conditions: B16F0, 72 h; procedure, shortened: as §2
[6] = test system: L1210; assay: Selectivity ratio of IC50 for mouse L1210 cells to IC50 for mouse B16F0 cells; format: functional
[7] = test system: EKVX; assay: Cytotoxicity against human EKVX cells after 48 hrs by sulforhodamine B assay; format: functional; conditions: read-out: pLC50 (the source's name) (converted); procedure, shortened: as §1
[8] = test system: HOP-62; assay: Cytotoxicity against human HOP62 cells after 48 hrs by sulforhodamine B assay; format: functional; conditions: HOP-62, 48 h, read-out: pLC50 (the source's name) (converted); procedure, shortened: as §1
[9] = test system: HOP-92; assay: Cytotoxicity against human HOP92 cells after 48 hrs by sulforhodamine B assay; format: functional; conditions: HOP-92, 48 h, read-out: pLC50 (the source's name) (converted); procedure, shortened: as §1
[10] = test system: NCI-H23; assay: Cytotoxicity against human NCI-H23 cells after 48 hrs by sulforhodamine B assay; format: functional; conditions: NCI-H23, 48 h, read-out: pLC50 (the source's name) (converted); procedure, shortened: as §1
[11] = test system: NCI-H322M; assay: Cytotoxicity against human NCI-H322M cells after 48 hrs by sulforhodamine B assay; format: functional; conditions: read-out: pLC50 (the source's name) (converted); procedure, shortened: as §1
[12] = test system: NCI-H460; assay: Cytotoxicity against human NCI-H460 cells after 48 hrs by sulforhodamine B assay; format: functional; conditions: NCI-H460, 48 h, read-out: pLC50 (the source's name) (converted); procedure, shortened: as §1
[13] = test system: NCI-H522; assay: Cytotoxicity against human NCI-H522 cells after 48 hrs by sulforhodamine B assay; format: functional; conditions: NCI-H522, 48 h, read-out: pLC50 (the source's name) (converted); procedure, shortened: as §1
[14] = test system: COLO 205; assay: Cytotoxicity against human COLO205 cells after 48 hrs by sulforhodamine B assay; format: functional; conditions: COLO 205, 48 h, read-out: pLC50 (the source's name) (converted); procedure, shortened: as §1
[15] = test system: HCT-15; assay: Cytotoxicity against human HCT15 cells after 48 hrs by sulforhodamine B assay; format: functional; conditions: HCT-15, 48 h, read-out: pLC50 (the source's name) (converted); procedure, shortened: as §1
[16] = test system: HT-29; assay: Cytotoxicity against human HT-29 cells after 48 hrs by sulforhodamine B assay; format: functional; conditions: HT-29, 48 h, read-out: pLC50 (the source's name) (converted); procedure, shortened: as §1
[17] = test system: KM12; assay: Cytotoxicity against human KM12 cells after 48 hrs by sulforhodamine B assay; format: functional; conditions: KM12, 48 h, read-out: pLC50 (the source's name) (converted); procedure, shortened: as §1
[18] = test system: SW-620; assay: Cytotoxicity against human SW620 cells after 48 hrs by sulforhodamine B assay; format: functional; conditions: SW-620, 48 h, read-out: pLC50 (the source's name) (converted); procedure, shortened: as §1
[19] = test system: SF-268; assay: Cytotoxicity against human SF268 cells after 48 hrs by sulforhodamine B assay; format: functional; conditions: SF-268, 48 h, read-out: pLC50 (the source's name) (converted); procedure, shortened: as §1
[20] = test system: SF-295; assay: Cytotoxicity against human SF295 cells after 48 hrs by sulforhodamine B assay; format: functional; conditions: SF-295, 48 h, read-out: pLC50 (the source's name) (converted); procedure, shortened: as §1
[21] = test system: SF-539; assay: Cytotoxicity against human SF539 cells after 48 hrs by sulforhodamine B assay; format: functional; conditions: SF-539, 48 h, read-out: pLC50 (the source's name) (converted); procedure, shortened: as §1
[22] = test system: SNB-19; assay: Cytotoxicity against human SNB19 cells after 48 hrs by sulforhodamine B assay; format: functional; conditions: SNB-19, 48 h, read-out: pLC50 (the source's name) (converted); procedure, shortened: as §1
[23] = test system: SNB-75; assay: Cytotoxicity against human SNB75 cells after 48 hrs by sulforhodamine B assay; format: functional; conditions: SNB-75, 48 h, read-out: pLC50 (the source's name) (converted); procedure, shortened: as §1
[24] = test system: M14; assay: Cytotoxicity against human M14 cells after 48 hrs by sulforhodamine B assay; format: functional; conditions: M14, 48 h, read-out: pLC50 (the source's name) (converted); procedure, shortened: as §1

SMILES: COc1cc2cc(C(=O)Nc3cc(O)c4ncc(C)cc4c3CCCl)[nH]c2c(OC)c1OC
- CC50 [1]: > 100 µM
- CC50 [2]: > 100 µM
- Activity [3]: Dose-dependent effect
- IC50 [4]: 0.00072 µM
- IC50 [5]: 0.0023 µM
- Ratio [6]: 10
- CC50 [7]: 3.02 µM
- CC50 [8]: < 0.01 µM
- CC50 [9]: 28.2 µM
- CC50 [10]: < 0.01 µM
- CC50 [11]: 0.123 µM
- CC50 [12]: 81.3 µM
- CC50 [13]: > 100 µM
- CC50 [14]: > 100 µM
- CC50 [15]: > 100 µM
- CC50 [16]: > 100 µM
- CC50 [17]: 0.191 µM
- CC50 [18]: > 100 µM
- CC50 [19]: > 100 µM
- CC50 [20]: 20.9 µM
- CC50 [21]: 0.151 µM
- CC50 [22]: 100 µM
- CC50 [23]: 0.0115 µM
- CC50 [24]: < 0.01 µM

From ChEMBL document CHEMBL1250434, “A novel achiral seco-cyclopropylpyrido[e]indolone (CPyI) analog of CC-1065 and the duocarmycins: synthesis, DNA interactions, in vivo anticancer and anti-parasitic evaluation” (Bioorg Med Chem, 2010)
